# Bioassay records (PubChem)
# In the library only some 29% were active in any assay of this set; here they are far more common.
# CYP2C9 act = human CYP2C9 activators, primary screen, biochemical, luminescence; activation factor at 5 µM; recombinant CYP2C9, luciferin-H conversion; active compounds read high; factor 1 = untreated enzyme, 0 = blocked; actives 1.4% (n = 96,000); Cytochrome P450 2C9 (Homo sapiens), P11712;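 active means activation factor of 2 or more for CYP2C9 at a 5 µM dose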;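 further: 0 = sulfaphenazole-blocked wells and 1 = vehicle-only wells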
# Target sequence (P11712 whole entry, looked up): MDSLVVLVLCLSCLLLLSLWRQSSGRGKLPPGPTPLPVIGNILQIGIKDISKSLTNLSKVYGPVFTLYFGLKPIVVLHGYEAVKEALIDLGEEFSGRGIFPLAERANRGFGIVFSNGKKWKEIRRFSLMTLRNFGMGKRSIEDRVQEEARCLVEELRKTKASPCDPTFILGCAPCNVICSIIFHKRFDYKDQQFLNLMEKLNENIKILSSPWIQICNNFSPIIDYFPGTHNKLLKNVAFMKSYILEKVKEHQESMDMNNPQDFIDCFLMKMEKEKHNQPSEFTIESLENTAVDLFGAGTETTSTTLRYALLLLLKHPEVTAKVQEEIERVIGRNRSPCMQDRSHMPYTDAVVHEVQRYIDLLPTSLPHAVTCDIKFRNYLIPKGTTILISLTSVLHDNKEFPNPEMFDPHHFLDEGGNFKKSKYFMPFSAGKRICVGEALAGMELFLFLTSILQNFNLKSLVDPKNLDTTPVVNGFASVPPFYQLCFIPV
# CYP2C9 inh = blockers of cytochrome P450 2C9 activity – biochemical, luminescence, ADME assay, primary screen; P11712; CYP2C9 Supersomes, luciferin-H conversion; actives 20% (n = 96,000); inhibition, % at 5 µM;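 active means blocking of liver enzyme CYP2C9 beyond about 50% at 5 µM, limit read from the data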
# Ecoli WT expand = growth inhibitors of wild-type E. coli, primary screen, strain BW25113, expanded library, OD600. OD600 absorbance. actives 0.15% (n = 98,000). growth inhibition, % at 100 µM;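 active means growth inhibition above about 50% at one test dose, limit read from the data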;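 further: growth measured after 20 h incubation at 37 °C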
# tolC growth inh = growth inhibitors of E. coli tolC mutant, primary screen, strain BW25113 ΔtolC::kan, 384-well | OD615 | growth inhibition, % at 10 µM (by protocol) | actives 2.2% (n = 65,000);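 active means growth inhibition at or above a cutoff equal to the mean over every tested compound plus 3 SD, cut at about 60% in these data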;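 further: growth measured after 20 h incubation at 37 °C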
#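 Test system: E. coli BW25113 ΔtolC::kan bacteria | Medium: Kanamycin-containing LB broth (50 µg/mL) | Dosing: One dose of 10 µM final | Times: 20 h incubation with compound, 37 °C | Detection: Optical density read at 615 nm | Read-out basis: Percent growth inhibition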
# CYP2C19 act = human CYP2C19 activators, primary screen, biochemical, luminescence; Cytochrome P450 2C19 (Homo sapiens), P33261; recombinant CYP2C19, luciferin-H EGE luminescence; active compounds read high; 0 = fully inhibited enzyme, 1 = untreated enzyme; activation factor at 5 µM; 96,000 tested, under 10 active; AID 1025, 2008;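 active means activation factor of at least 2 at 5 µM in the primary screen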;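 further: 0 = wells with 2.5 mM tranylcypromine and 1 = vehicle-only wells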
# CYP2C19 inh = blockers of cytochrome P450 2C19 activity – biochemical, luminescence, ADME assay, primary screen; P33261; CYP2C19 Supersomes, luciferin-H EGE luminescence, 30 min; inhibition, % at 5 µM; actives 21% (n = 96,000); AID 778, 2007;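 active means CYP2C19 inhibition above a set limit at 5 µM in the primary screen, cut at about 50% in these data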;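 further: plate controls were negative control wells for no effect and 2.5 mM tranylcypromine positive control for full effect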
# * marks the source's active call; other numbers are inactive results; · = not tested or not shown.
SMILES,CYP2C9 act,CYP2C9 inh,Ecoli WT expand,tolC growth inh,CYP2C19 act,CYP2C19 inh
COc1ccc(Nc2nc(C)cc(C)c2C(N)=O)c(OC)c1,1,2,-4,-8,0.9,15
Cc1nn(-c2cc(C)c3ccccc3n2)c2c1CCC2,0.9,10,-6,0,0.8,24
COC(=O)c1ccc(CSc2nc3ccc(C)cc3[nH]2)o1,0.2,83*,10,·,0.1,93*
COc1cc2c(cc1OC)-c1cc(NC3CCCCCCC3)nc(=O)n1CC2,0.5,51*,3,56,0.6,38
CC1=C(C#N)C(NC(=O)C2CC2)(C(F)(F)F)C(=O)N1 (stereo not given),1.2,-16,3,-14,1.2,-16
CCN(CC)S(=O)(=O)c1c(Br)cc(C)cc1Br,2.5*,-154,-4,·,0.6,41
COc1ccc(NC(=O)c2cccnc2N2CCCC2)cc1,0.1,94*,-1,·,1.1,-5
N#Cc1c2n(c(=S)n(-c3ccccn3)c1=O)CCCCC2,0.9,8,-6,5,1,2
Cc1ccc(NC(=O)CCc2nnc(SCC(=O)Nc3ccccc3C)n2C)cc1Cl,0.9,9,-4,·,0.9,10
COc1ccc(-c2cc(-c3cccs3)c(C#N)c(SCC(=O)NCc3ccco3)n2)cc1,0.2,85*,4,5,0.5,48
CC1=C(C(N)=O)C(c2ccccc2F)NC(=O)N1 (stereo not given),0.5,53*,-3,·,1,-4
CCn1ncc(Br)c1C(=O)Nc1sc2c(c1C(N)=O)CCC2,0.8,21,0,4,0.7,27
C=CCN=C1SC(CC)C(=O)N1S(=O)(=O)c1ccc(C)cc1 (stereo not given),0.6,42,8,·,0.2,84*
COc1ccc(N2CCC(CNC(=O)Nc3ccc(OC)cc3OC)C2)cc1 (stereo not given),0.6,36,-7,14,0.4,62*
CCOC(=O)C1CCc2sc(N)c(C#N)c21 (stereo not given),1,-4,1,-3,0.9,10
CCN(CC)S(=O)(=O)c1ccc2[nH]cc(C(=O)NCCC3=CCCCC3)c(=O)c2c1,0.1,91*,-6,98*,0.2,76*
CCn1ccc(C(=O)Oc2ccc(Cl)cc2)n1,0.7,30,10,·,0.7,30
CCOc1ccc(-c2nnc(-c3ccccc3)n2-c2ccccc2)cc1,0.3,65*,1,·,0.7,28
CCOc1ccc(NS(=O)(=O)c2ccc(OC)c(C)c2)cc1,0.1,92*,1,·,0.1,93*
Cc1cccc(N2CCN(C(=O)C(Cc3ccccc3)n3cccc3)CC2)c1C (stereo not given),1.1,-14,-27,·,0.7,28
COc1cc(OC)c(CN2CCCCCCC2)cc1Br,1,0,-4,·,0.6,37
Nc1nc(OCC(F)(F)F)cc(Oc2ccccc2F)n1,0.9,14,4,6,0.4,59*
Cc1ccc(C)c(N2CCN(C(=O)c3cn(C)c4ccc(S(=O)(=O)N(C)C)cc4c3=O)CC2)c1,1,3,0,·,0.6,38
COc1ccc(S(=O)(=O)NCc2ccccn2)c(Cl)c1Cl,2*,-103,7,4,0.1,88*
CCOC(=O)C1=C(C)C(c2ccccc2OC)NC(=S)N1 (stereo not given),0.9,9,-3,·,0.5,53*
CCC(C(=O)O/N=C(\N)c1cccc(C)c1)c1ccccc1 (stereo not given),0.8,23,-3,·,0.9,12
CC(C)CCOP(=O)(c1ccc(N(C)C)cc1)C(O)c1ccccn1 (stereo not given),0.6,44,7,12,0.2,80*
